Structures can show the parent of a compound that is named as a salt. Where two headings read alike, the source gives them in different places. Marks after values point to notes of the source that are not given here.
What was measured:
[1] = assay type: in vivo, human; conditions: for AUC0-24 / Cmax / T1/2 / Cmin,ss / Cmax,ss: geometric mean (CV%); for Tmax: median (range); for C24: mean (SD)
In short: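 Males took 30 or 60 mg oral test compound once daily for 5 days, fasted, 10 per group. Blood (5 mL) was drawn predose and 0.25–24 h postdose on days 1 and 5, and predose on days 3 and 4. Serum (3500 rpm, 10 min, 4 °C; stored –70 °C) was assayed for parent and M1, M5, M12 by LC-MS/MS MRM, linear 0.5–1000 ng/mL. Parameters came from noncompartmental analysis, reported as geometric mean (CV%), Tmax median (range), C24 mean (SD).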

healthy Chinese males = assay: Safety and tolerability; assay type: in vivo, human
In short: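 Healthy Chinese males aged 22–45 y with BMI 19.0–24.0 kg/m2, 10 per group. They took 30 or 60 mg oral test compound tablets once daily for 5 days after an overnight fast, with standardized diets. Monitoring covered physical and ophthalmologic exams, vital signs, 12-lead ECG and labs (hematology, chemistry, coagulation, urinalysis), with a day-8 follow-up. The investigator graded AEs for severity and drug relationship, coded in MedDRA 20.0.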

CYP3A4 = CYP3A4 (Homo sapiens, UniProt P08684); assay: Preliminary in vitro metabolism study, CYP3A4; assay type: in vitro ADME; conditions: preliminary previously unreported in vitro study
CYP2C9 = CYP2C9 (Homo sapiens, UniProt P11712); assay: Preliminary in vitro metabolism study, CYP2C9; assay type: in vitro ADME; conditions: preliminary previously unreported in vitro study
PDE3 = conditions: cited from earlier work
PDE6 = conditions: cited from earlier work
PDE9 = conditions: cited from earlier work
PDE11 = conditions: cited from earlier work
[2] = 30 mg oral once daily, day 1, serum, n=10
[3] = 30 mg oral once daily, day 5, serum, n=9
[4] = 60 mg oral once daily, day 1, serum, n=10
[5] = 60 mg oral once daily, day 5, serum, n=10
[6] = 30 mg once daily 5 days, n=10, probably or possibly related to the study drug
[7] = 60 mg once daily 5 days, n=10, probably or possibly related to the study drug
[8] = 5-day once-daily doses at 30 and 60 mg

CYP3A4, sequence (P08684 whole entry): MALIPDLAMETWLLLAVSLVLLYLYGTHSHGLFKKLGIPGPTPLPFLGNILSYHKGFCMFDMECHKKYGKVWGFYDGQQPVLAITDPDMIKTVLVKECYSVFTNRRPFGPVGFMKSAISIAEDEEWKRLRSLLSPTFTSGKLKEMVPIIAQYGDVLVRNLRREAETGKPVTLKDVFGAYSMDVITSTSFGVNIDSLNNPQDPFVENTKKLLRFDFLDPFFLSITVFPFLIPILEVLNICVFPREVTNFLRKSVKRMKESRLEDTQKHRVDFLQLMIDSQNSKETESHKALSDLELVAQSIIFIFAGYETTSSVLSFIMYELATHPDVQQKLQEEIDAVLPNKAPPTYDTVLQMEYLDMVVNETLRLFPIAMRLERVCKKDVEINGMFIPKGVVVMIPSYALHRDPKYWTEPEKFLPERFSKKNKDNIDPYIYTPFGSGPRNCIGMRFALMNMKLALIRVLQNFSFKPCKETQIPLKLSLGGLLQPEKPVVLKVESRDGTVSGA
CYP2C9, sequence (P11712 whole entry): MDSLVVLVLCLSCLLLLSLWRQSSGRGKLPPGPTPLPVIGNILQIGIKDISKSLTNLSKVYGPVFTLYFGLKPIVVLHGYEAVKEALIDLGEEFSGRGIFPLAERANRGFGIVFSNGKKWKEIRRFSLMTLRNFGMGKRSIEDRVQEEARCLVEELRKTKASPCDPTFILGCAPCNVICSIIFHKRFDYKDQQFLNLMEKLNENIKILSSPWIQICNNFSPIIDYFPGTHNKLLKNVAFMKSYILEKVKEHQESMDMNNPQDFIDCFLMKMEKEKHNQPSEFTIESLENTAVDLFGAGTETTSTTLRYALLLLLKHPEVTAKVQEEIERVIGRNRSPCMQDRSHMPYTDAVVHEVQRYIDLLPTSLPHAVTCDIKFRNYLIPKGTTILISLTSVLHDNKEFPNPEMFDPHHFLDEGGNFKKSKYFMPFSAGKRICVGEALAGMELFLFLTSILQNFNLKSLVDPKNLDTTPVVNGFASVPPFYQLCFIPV

CCCc1nn(C)c2c(=O)[nH]c(-c3cc(S(=O)(=O)N4C[C@@H](C)N[C@@H](C)C4)ccc3OCC)nc12 [Aildenafil, aildenafil citrate]
AUC0-24 [1, 2]: 313.78 (45.3) h·ng/mL
Cmax [1, 2]: 81.03 (45.3) ng/mL
T1/2 [1, 2]: 2.75 (21.2) h
Tmax ([1]; 30 mg oral once daily, day 1, serum): 1.00 (0.50-2.00) h
C24 ([1]; 30 mg oral once daily, day 5, serum concentration at 24 hours): 0.92 (148.0)^b ng/mL
AUC0-24 [1, 3]: 346.23 (51.8)^b h·ng/mL
Cmin,ss [1, 3]: 1.05 (75.7)^b ng/mL
T1/2 [1, 3]: 3.61 (38.1)^b h
Cmax,ss ([1]; 30 mg oral once daily, day 5, serum, n=10): 84.61 (55.9) ng/mL
Tmax ([1]; 30 mg oral once daily, day 5, serum): 0.75 (0.25-2.00) h
C24 ([1]; 60 mg oral once daily, day 1, serum concentration at 24 hours): 1.71 (54.1) ng/mL
AUC0-24 [1, 4]: 963.18 (44.8) h·ng/mL
Cmax [1, 4]: 199.10 (37.8) ng/mL
T1/2 [1, 4]: 3.26 (19.7) h
Tmax ([1]; 60 mg oral once daily, day 1, serum): 1.00 (0.50-2.00) h
C24 ([1]; 60 mg oral once daily, day 5, serum concentration at 24 hours): 3.85 (66.8) ng/mL
AUC0-24 [1, 5]: 1683.67 (45.1) h·ng/mL
Cmax,ss [1, 5]: 319.71 (23.8) ng/mL
Cmin,ss [1, 5]: 3.61 (61.3) ng/mL
T1/2 [1, 5]: 3.38 (24.2) h
Tmax ([1]; 60 mg oral once daily, day 5, serum): 0.88 (0.50-3.00) h
amount in the blood at 24 hours relative to Cmax ([1]; after the first dose, 30 or 60 mg): less than 1/20
Blood glucose: elevated: Cases, No. (healthy Chinese males; 30 mg once daily 5 days, n=10): 0 No.
Blood glucose: elevated: Participants, No. (%) (healthy Chinese males; 30 mg once daily 5 days, n=10): 0 (0) No. (%)
Fatigue: Cases, No. (healthy Chinese males; 30 mg once daily 5 days, n=10): 0 No.
Fatigue: Participants, No. (%) (healthy Chinese males; 30 mg once daily 5 days, n=10): 0 (0) No. (%)
Head discomfort: Cases, No. (healthy Chinese males; 30 mg once daily 5 days, n=10): 0 No.
Head discomfort: Participants, No. (%) (healthy Chinese males; 30 mg once daily 5 days, n=10): 0 (0) No. (%)
Lymphocyte count: decreased: Cases, No. (healthy Chinese males; 30 mg once daily 5 days, n=10): 0 No.
Lymphocyte count: decreased: Participants, No. (%) (healthy Chinese males; 30 mg once daily 5 days, n=10): 0 (0) No. (%)
Lymphocyte percentage: decreased: Cases, No. (healthy Chinese males; 30 mg once daily 5 days, n=10): 0 No.
Lymphocyte percentage: decreased: Participants, No. (%) (healthy Chinese males; 30 mg once daily 5 days, n=10): 0 (0) No. (%)
Myalgia: Cases, No. (healthy Chinese males; 30 mg once daily 5 days, n=10): 0 No.
Myalgia: Participants, No. (%) (healthy Chinese males; 30 mg once daily 5 days, n=10): 0 (0) No. (%)
Chest discomfort: Cases, No. (healthy Chinese males; [6]): 1^a No.
Chest discomfort: Participants, No. (%) (healthy Chinese males; [6]): 1 (10.0)^a No. (%)
Vomiting: Cases, No. (healthy Chinese males; [6]): 1^a No.
Vomiting: Participants, No. (%) (healthy Chinese males; [6]): 1 (10.0)^a No. (%)
Chest discomfort: Cases, No. (healthy Chinese males; 60 mg once daily 5 days, n=10): 0 No.
Chest discomfort: Participants, No. (%) (healthy Chinese males; 60 mg once daily 5 days, n=10): 0 (0) No. (%)
Influenza-like illness: Cases, No. (healthy Chinese males; 60 mg once daily 5 days, n=10): 1 No.
Influenza-like illness: Participants, No. (%) (healthy Chinese males; 60 mg once daily 5 days, n=10): 1 (10.0) No. (%)
Vomiting: Cases, No. (healthy Chinese males; 60 mg once daily 5 days, n=10): 0 No.
Vomiting: Participants, No. (%) (healthy Chinese males; 60 mg once daily 5 days, n=10): 0 (0) No. (%)
Blood glucose: elevated: Cases, No. (healthy Chinese males; [7]): 1^a No.
Blood glucose: elevated: Participants, No. (%) (healthy Chinese males; [7]): 1 (10.0)^a No. (%)
Fatigue: Cases, No. (healthy Chinese males; [7]): 2^a No.
Head discomfort: Cases, No. (healthy Chinese males; [7]): 1^a No.
Head discomfort: Participants, No. (%) (healthy Chinese males; [7]): 1 (10.0)^a No. (%)
Lymphocyte count: decreased: Cases, No. (healthy Chinese males; [7]): 1^a No.
Lymphocyte count: decreased: Participants, No. (%) (healthy Chinese males; [7]): 1 (10.0)^a No. (%)
Lymphocyte percentage: decreased: Cases, No. (healthy Chinese males; [7]): 1^a No.
Lymphocyte percentage: decreased: Participants, No. (%) (healthy Chinese males; [7]): 1 (10.0)^a No. (%)
fatalities or serious AEs (healthy Chinese males; [8]): no fatalities or serious AEs
impact on heart rate, blood pressure, or visual function (healthy Chinese males; [8]): no clinically significant impact
severity of observed AEs (healthy Chinese males; [8]): mild to moderate
instances of AEs assessed by the investigator to be linked to the study drug (healthy Chinese males; both dose groups, 20 participants): 26
creatine kinase compared with baseline (healthy Chinese males; day 4): failed to reveal any noteworthy deviations
involvement of CYP3A4 in the metabolism (CYP3A4): involvement
involvement of CYP2C9 in the metabolism (CYP2C9): involvement
inhibition ratio relative to similar products (PDE3): 0.75
inhibition ratio relative to similar products (PDE6): 0.30
inhibition ratio relative to similar products (PDE9): 0.06
inhibition ratio relative to similar products (PDE11): 0.49

From paper PMC10937897 (Sexual Medicine, 2024)
